From PubChem
INS-1E rescue: rescue of cytokine-induced death in INS-1E beta cells; INS-1E cytokine-induced death, ATP luminescence, 48 h; normalised: neutral wells 0, positive control 100; protection from cytokine-induced ATP loss, % at 10 µM; hit rate 0.1% among 20,000; AID 488910;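 active = mean replicate protection from cytokine-induced ATP loss at least 50% and at least 75% of replicates each reaching 50%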
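Material: INS-1E rat cells; Quantity: 8000 cells/well; Buffer or medium: phenol-red-free RPMI with 5% fetal bovine serum; Probe or stimulus: cytokine cocktail of IFN-γ, TNF-α and IL-1β; Compound dosing: single test concentration per compound, delivered by pin transfer; Incubation: 48 h co-treatment, 10 min post-lysis read; Signal: CellTiter-Glo luminescence.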
A1 apoptosis 2: A1 inhibition read as caspase activation; caspase activation, % (no concentration beside the values); MEF A1-2A-BIM cells, caspase-Glo luminescence, 3 h; percent of clofoctol response, DMSO zero; 24,000 tested, under 10 active; in the data active = caspase activation above about 5.9%
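Material: mouse embryonic fibroblasts co-expressing A1 and BIM (A1-2A-BIM), primed for A1 dependence / Quantity: 2500 cells/well / Buffer or medium: RPMI-1640 growth medium with 10% FBS / Doses: 50 nL compound per well, pinned / Schedule: 3 h compound exposure at 37 °C / Signal: Caspase-Glo luminescence (DEVD substrate) / Measure: Caspase-3/7 activation, seen as rise in luminescence signal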
T cruzi intra: inhibitors of intracellular Trypanosoma cruzi | AID 651903 | activity score (inhibition), % at 5.01 µM | hit rate 4.9% among 22,000 | intracellular Trypanosoma cruzi in host cells, plate reader; in the data active = activity score above about 55%;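 also: parasites and compound incubated about four days before reading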
Hits are given with their value; – = inactive; ? = inconclusive; · = no result given. The entries come from a sample that favours hits as a whole.

SMILES	INS-1E rescue	A1 apoptosis 2	T cruzi intra
C[C@H](CO)N1C[C@H](C)[C@H](CN(C)Cc2ccccc2)Oc2ncc(-c3cccc(C(F)(F)F)c3)cc2C1=O	·	–	?
C[C@H](CO)N1C[C@H](C)[C@@H](CN(C)Cc2ccc(Oc3ccccc3)cc2)Oc2ccc(N(C)C)cc2C1=O	–	–	71.3
C[C@@H]1CN([C@H](C)CO)C(=O)c2cccc(NC(=O)CCCCCC(=O)Nc3ccccc3N)c2O[C@@H]1CN(C)CC1CCCCC1	–	·	–
C[C@@H]1CCCCO[C@@H](CN(C)S(C)(=O)=O)[C@H](C)CN([C@@H](C)CO)C(=O)c2cc(NC(=O)Nc3ccc(C(F)(F)F)cc3)ccc2O1	·	–	·
C[C@@H]1CN([C@H](C)CO)C(=O)c2cc(NC(=O)Nc3ccc(C(F)(F)F)cc3)ccc2O[C@H]1CN(C)S(=O)(=O)c1ccccc1	–	–	70
COc1cccc(S(=O)(=O)N(C)C[C@@H]2Oc3ncc(-c4cccc(F)c4)cc3C(=O)N([C@H](C)CO)C[C@@H]2C)c1	·	·	–
C[C@H](CO)N1C[C@H](C)[C@H](CN(C)Cc2ccc(Oc3ccccc3)cc2)Oc2ccc(NC(=O)Nc3ccc(C(F)(F)F)cc3)cc2C1=O	·	·	63
C[C@@H]1CCCCO[C@H](CN(C)C(=O)Nc2ccc(C(F)(F)F)cc2)[C@H](C)CN([C@H](C)CO)C(=O)c2cc(NC(=O)c3ccccc3)ccc2O1	·	–	·
C[C@H]1CN([C@@H](C)CO)C(=O)Cc2cc(N(C)C)ccc2O[C@H]1CN(C)Cc1ccc(C(=O)Nc2ccccc2N)cc1	–	·	62
COc1ccc(S(=O)(=O)N(C)C[C@@H]2Oc3c(NC(=O)c4ccc(-c5nccs5)cc4)cccc3C(=O)N([C@H](C)CO)C[C@H]2C)cc1	–	–	–
C[C@@H]1CCCCO[C@H](CN(C)C(=O)Nc2ccc(C(F)(F)F)cc2)[C@@H](C)CN([C@H](C)CO)C(=O)c2cc(NC(=O)NC3CCCCC3)ccc2O1	–	·	67.8
C[C@@H]1CCCCO[C@@H](CN(C)C(=O)Nc2ccc(C(F)(F)F)cc2)[C@@H](C)CN([C@H](C)CO)C(=O)c2cc(NC(=O)c3ccccc3)ccc2O1	–	–	59
C[C@H](CO)N1C[C@H](C)[C@H](CN(C)Cc2ccc(Oc3ccccc3)cc2)Oc2ccc(NC(=O)Cc3cn(C)c4ccccc34)cc2CC1=O	–	·	–
C[C@H]1CN([C@@H](C)CO)C(=O)Cc2cc(NC(=O)C3CC3)ccc2O[C@@H]1CN(C)Cc1ccc2c(c1)OCO2	–	–	–
C[C@@H]1CN([C@@H](C)CO)C(=O)Cc2cc(NS(=O)(=O)c3ccc(F)cc3)ccc2O[C@@H]1CN(C)Cc1ccc(C(F)(F)F)cc1	–	–	?
C[C@@H]1CCCCO[C@@H](CN(C)C(=O)NC2CCCCC2)[C@@H](C)CN([C@H](C)CO)C(=O)c2cc(NC(=O)Nc3ccc(C(F)(F)F)cc3)ccc2O1	–	–	71.7
Cc1noc(C)c1S(=O)(=O)Nc1ccc2c(c1)C(=O)N([C@H](C)CO)C[C@H](C)[C@H](CN(C)Cc1ccc(C(=O)Nc3ccccc3N)cc1)O2	–	·	79.0
C[C@H](CO)N1C[C@H](C)[C@@H](CN(C)Cc2ccc(C(=O)Nc3ccccc3N)cc2)Oc2c(NC(=O)Nc3ccc(F)cc3)cccc2C1=O	–	·	–
Cc1ccc(S(=O)(=O)Nc2ccc3c(c2)CC(=O)N([C@@H](C)CO)C[C@H](C)[C@@H](CN(C)Cc2ccc(C(F)(F)F)cc2)O3)cc1	–	·	62
C[C@@H]1CCCCO[C@H](CN(C)C(=O)Nc2cccc3ccccc23)[C@H](C)CN([C@@H](C)CO)C(=O)c2cc(NS(C)(=O)=O)ccc2O1	·	–	·
C[C@@H]1CCCCO[C@H](CN(C)C(=O)c2ccccc2)[C@@H](C)CN([C@H](C)CO)C(=O)c2cc(NC(=O)Nc3ccc(F)cc3)ccc2O1	–	–	–
C[C@@H]1CN([C@H](C)CO)C(=O)c2cccc(NC(=O)c3cnccn3)c2O[C@H]1CN(C)Cc1ccc(Oc2ccccc2)cc1	–	·	–
C[C@@H]1CN([C@H](C)CO)C(=O)c2cc(NC(=O)NC3CCCCC3)ccc2O[C@@H]1CN(C)Cc1ccc2c(c1)OCO2	–	–	–
C[C@@H]1CCCCO[C@H](CN(C)Cc2ccc(Cl)c(Cl)c2)[C@@H](C)CN([C@H](C)CO)C(=O)c2cc(NC(=O)Nc3ccccc3)ccc2O1	–	–	76
Cc1ccc(S(=O)(=O)N(C)C[C@@H]2OCCCC[C@H](C)Oc3ccc(NC(=O)NC(C)C)cc3C(=O)N([C@@H](C)CO)C[C@H]2C)cc1	·	–	·
SMILES	INS-1E rescue	A1 apoptosis 2	T cruzi intra
C[C@@H]1CCCCO[C@H](CN(C)Cc2ccc(C(=O)O)cc2)[C@@H](C)CN([C@@H](C)CO)C(=O)c2cc(NS(=O)(=O)c3ccccc3)ccc2O1	·	–	·
CCOc1cccc(/C=N/NC(=O)CCCCCCC(=O)Nc2ccccc2O)c1OCC	–	·	–
C[C@@H]1CCCCO[C@H](CN(C)Cc2ccc(Cl)c(Cl)c2)[C@@H](C)CN([C@H](C)CO)C(=O)c2cc(NC(=O)Nc3cccc4ccccc34)ccc2O1	–	–	61.9
C[C@H]1CN([C@@H](C)CO)C(=O)CCCn2cc(nn2)CO[C@H]1CN(C)S(=O)(=O)c1ccccc1C#N	·	·	–
C[C@@H]1CCCCO[C@@H](CN(C)Cc2ccc(C(F)(F)F)cc2)[C@@H](C)CN([C@H](C)CO)C(=O)c2cc(NC(=O)Nc3ccc(F)cc3)ccc2O1	–	·	79
CC(C)NC(=O)N(C)C[C@@H]1Oc2c(NS(=O)(=O)c3cn(C)cn3)cccc2C(=O)N([C@H](C)CO)C[C@H]1C	–	–	–
CNC[C@@H]1OCCCC[C@H](C)Oc2ccc(NS(C)(=O)=O)cc2C(=O)N([C@@H](C)CO)C[C@@H]1C	·	–	·
COc1ccc(S(=O)(=O)Nc2ccc3c(c2)CC(=O)N([C@@H](C)CO)C[C@H](C)[C@@H](CN(C)C(=O)Nc2cccc4ccccc24)O3)cc1	–	–	–
C[C@@H]1CN([C@@H](C)CO)C(=O)c2cc(NC(=O)Nc3ccc(C(F)(F)F)cc3)ccc2O[C@H]1CN(C)S(=O)(=O)c1ccc(F)cc1	–	–	–
C[C@@H]1CCCCO[C@H](CN(C)C(=O)Cc2ccccc2)[C@@H](C)CN([C@H](C)CO)C(=O)c2cc(NS(=O)(=O)c3cn(C)cn3)ccc2O1	–	–	–
C[C@@H]1CCCCO[C@H](CN(C)C(=O)NC2CCCCC2)[C@H](C)CN([C@@H](C)CO)C(=O)c2cc(NC(=O)Nc3ccc(C(F)(F)F)cc3)ccc2O1	·	–	·
COc1ccc(NC(=O)Nc2cccc3c2O[C@@H](CN(C)Cc2ccc(C(=O)Nc4ccccc4N)cc2)[C@@H](C)CN([C@H](C)CO)C3=O)cc1	·	–	·
COc1cccc(S(=O)(=O)N(C)C[C@@H]2Oc3ncc(C#CCN(C)C)cc3C(=O)N([C@H](C)CO)C[C@@H]2C)c1	–	–	–
C[C@@H]1CN([C@@H](C)CO)C(=O)c2cc(N(C)C)ccc2O[C@@H]1CN(C)Cc1ccc(C(=O)Nc2ccccc2N)cc1	–	·	61
Cc1ccc(S(=O)(=O)Nc2ccc3c(c2)CC(=O)N([C@H](C)CO)C[C@@H](C)[C@@H](CN(C)Cc2ccc(C(F)(F)F)cc2)O3)cc1	–	·	61
COc1ccc(CN(C)C[C@@H]2OCCCC[C@H](C)Oc3ccc(NC(=O)Nc4ccc(C(F)(F)F)cc4)cc3C(=O)N([C@@H](C)CO)C[C@H]2C)cc1	·	–	·
CO[C@H]1O[C@H](CO)[C@@H](OC(=O)Nc2ccccc2-c2ccccc2)[C@H](OC(=O)Nc2ccc3c(c2)OCO3)[C@@H]1OC(=O)Nc1ccc2c(c1)OCO2	·	–	·
